From publication PMC2034471 (Nucleic Acids Research, 2007)
Ends that are not written are not given here. Me2 = dimethylated (lysine)

Key:
[1] = system: mouse 53BP1 tudor fragment (1463–1617); assay: isothermal titration calorimetry; format: binding; conditions: 30°C; for Ka (ITC): 50 mM Tris/HCl pH 7.2, 50 mM NaCl, protein 18–33 µM, one-site model; for TΔS / ΔG / ΔH: ITC; for TΔS / ΔG: pH 7.2; for ΔH: pH 7.2, one-site model
In short: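 Protein in the cell titrated with H4-K20me2 or H4K20me2-long peptide, generally 10–15 times more concentrated, both equilibrated in the same buffer, by automatic 5–10 µl injections. The first 2 µl injection was excluded. Peaks were integrated and baseline-corrected. Heat of dilution was taken from peptide injected into buffer. One-site fitting gave n, Ka and ΔH.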

[2] = system: rad9Δ cells complemented with rad9ΔTudor allele; assay: resistance of yeast cells to genotoxic stress, spot test; format: cell-based, Saccharomyces cerevisiae; conditions: 10-fold serial dilutions on YPD plates with drug; versus wild-type RAD9
In short: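 The rad9Δ-L157 full RAD9 deletion strain carried a URA3 YCp50 plasmid: empty, wild-type RAD9 under its own promoter, or RAD9 lacking tudor aa 754–947. Overnight YPD cultures were diluted to OD 0.1 and grown 4–5 h. Tenfold dilutions were spotted on YPD ± camptothecin or 4-nitroquinoline 1-oxide, or plates given UV (120 J/m2) or X-rays (150 Gy, 2.5 Gy/min).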

[3] = target: Mm53BP1[1463–1617] (mouse) (UniProt P70399); assay: NMR titration
ScRad9[754–947] = assay: NMR titration of ScRad9[754–947] with histone peptides; format: binding, Saccharomyces cerevisiae; conditions: ^1H-^15N HSQC, 600 MHz; protein 0.2–0.5 mM; 50 mM MES pH 6, 50 mM NaCl
In short: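 15N-labelled protein (0.2–0.5 mM) in 50 mM MES pH 6, 50 mM NaCl, 1 mM EDTA, 1 mM NaN3, protease inhibitors, TSP reference. Methyl-lysine H3-K79 and H4-K20 tail peptides titrated to 9-, 7-, 5- or 2-fold molar excess. Weighted shift |Δδ1H| + 0.1×|Δδ15N| plotted against ligand concentration; Kd fitted from the curves.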

histone H3 = conditions: GST fusion; ref [16],[32]; cited from earlier work
[4] = aggregation / stability of Rad9 fragments in solution; format: physicochemical
[5] = system: single-stranded and double-stranded DNA; conditions: EMSA; human 53BP1; ref [33]; cited from earlier work
10 bp oligonucleotide = conditions: NMR; ref [15]; cited from earlier work
[6] = system: 146 bp double-stranded DNA; assay: EMSA, 146 bp ds DNA; format: binding; conditions: DNA 26 nM, 2- to 128-fold molar excess of protein
In short: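 146 bp fragment made by PCR on a pUC(357.4) digest template and 5′-end labelled with 32P-ATP/T4 polynucleotide kinase at 37°C. Protein fragments incubated with labelled DNA for 2 h at 22°C in 50 mM Tris–HCl pH 8.0, 1 mM EDTA, 1 mM AEBSF, 1 mM DTT, 50 mM NaCl, 0.1% triton X-100. Resolved on pre-run 6% native polyacrylamide (29:1) in 0.5× TEG at 70 V. Complexes detected by autoradiography of dried gels at –80°C.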

Mm53BP1[1463–1617] = Mm53BP1[1463–1617] (mouse, UniProt P70399 1463-1617); assay: ITC
DNA = assay: surface plasmon resonance, DNA binding; conditions: versus wild-type ScRad9[754–931]; data not shown
H3 from calf thymus = assay: GST-pulldown, binding to histone H3; conditions: calf thymus H3, immunoblotting after elution from beads; data not shown

Molecule: GKGGAKRHRK*VLRDNIQGK [H4-K20me2-long]
- Ka (ITC) [1]: 110000 ± 16000 M⁻¹
- TΔS [1]: 4.6 kcal/mol
- ΔG [1]: –6.9 kcal/mol
- ΔH [1]: –2.3 ± 0.1 kcal/mol

Molecule: O=[N+]([O-])c1cc[n+]([O-])c2ccccc12 [4-nitroquinoline 1-oxide]
- sensitivity of rad9ΔTudor cells to DNA damage [2]: hypersensitivity to DNA damage

Molecule: H3-K79me2 peptide
- Kd [3]: 1500 µM

Molecule: CC[C@@]1(O)C(=O)OCc2c1cc1n(c2=O)Cc2cc3ccccc3nc2-1 [camptothecin]
- sensitivity of rad9ΔTudor cells to DNA damage [2]: hypersensitivity to DNA damage which was particularly pronounced

Molecule: KRHRK*ILRD [yeast H4K20me2]
- binding to ScRad9[754–947] (^1Hn and ^15N chemical shifts) (ScRad9[754–947]): cannot bind

Molecule: KRHRK*VLRD [metazoan H4K20me2]
- binding to ScRad9[754–947] (^1Hn and ^15N chemical shifts) (ScRad9[754–947]): cannot bind
- Ka (ITC) [1]: 130000 ± 16000 M⁻¹
- TΔS [1]: 4.9 kcal/mol
- ΔG [1]: –7.1 kcal/mol
- ΔH [1]: –2.2 ± 0.1 kcal/mol

B1: GST-ScRad9[750–917]: Rad9 construction reported by two different groups; stability by NMR tested here (protein, UniProt P14737 750-917, looked up, fragment)
chain: ETGSGKDSKEQSYVFPEGIRTADNSFLSKDDIIFGNAVWCQYTWNYKFYPGILLEVDTNQDGCWIYFETGRSLTKDEDIYYLDIRIGDAVTFDGNEYVVVGLECRSHDLNIIRCIRGYDTVHLKKKNASGLLGKRTLIKALSSISLDLSEWAKRAKIILEDNEKNKGD
modifications: GST tag
- capture of histone H3 (histone H3): capture of histone H3
- NMR signal lost ([4]; after 2.5 h at 30°C): 40%

B2: fragments 1319–1480: human 53BP1 fragment 1319–1480 containing the RG-rich stretch (protein, UniProt Q12888 1319-1480, looked up, fragment)
chain: TSLSAMHSSGSSGKGAGPLRGKTSGTEPADFALPSSRGGPGKLSPRKGVSQTGTPVCEEDGDAGLGIRQGGKAPVTPRGRGRRGRPPSRTTGTRETAVPGPLGIEDISPNLSPDDKSFSRVVPRVPDSTRRTDVGAGALRRSDSPEIPFQAAAGPSDGLDAS
- interaction with DNA in vitro [5]: interact with single-stranded and double-stranded DNA in vitro

B3: Mm53BP1[1463–1617]: mouse 53BP1 fragment 1463–1617, tandem tudor region (protein)
chain: PFQAATGSSDGLDSSSSGNSFVGLRVVAKWSSNGYFYSGKITRDVGAGKYKLLFDDGYECDVLGKDILLCDPIPLDTEVTALSEDEYFSAGVVKGHRKESGELYYSIEKEGQRKWYKRMAVILSLEQGNRLREQYGLGPYEAVTPLTKAADISLD
- affinity for 10 bp oligonucleotide, in words (10 bp oligonucleotide): millimolar affinity interaction
- interaction with 146 bp ds DNA by gel retardation [6]: could not detect any interaction

B4: 1480–1616: human 53BP1 fragment 1480–1616 containing the tudor region (protein, UniProt Q12888 1480-1616, looked up, fragment)
chain: SSPGNSFVGLRVVAKWSSNGYFYSGKITRDVGAGKYKLLFDDGYECDVLGKDILLCDPIPLDTEVTALSEDEYFSAGVVKGHRKESGELYYSIEKEGQRKWYKRMAVILSLEQGNRLREQYGLGPYEAVTPLTKAAD
- interaction with DNA in vitro [5]: interact with single-stranded and double-stranded DNA in vitro

Molecule: GKGGAKRHRKVLRDNIQGK (K* dimethylated (K20, tenth residue of the peptide)) [Metazoan H4-K20me2-long peptide]
- Ka (Mm53BP1[1463–1617]): 110000 M⁻¹
- Kd (Mm53BP1[1463–1617]): 8.8 µM
- dH (Mm53BP1[1463–1617]): -2.3 ± 0.1 kcal/mol
- stoichiometry N (Mm53BP1[1463–1617]): 1

B5: ScRad9[754–931]: shorter fragment 754–931 of S. cerevisiae Rad9 (protein, UniProt P14737 754-931, looked up, fragment)
chain: GKDSKEQSYVFPEGIRTADNSFLSKDDIIFGNAVWCQYTWNYKFYPGILLEVDTNQDGCWIYFETGRSLTKDEDIYYLDIRIGDAVTFDGNEYVVVGLECRSHDLNIIRCIRGYDTVHLKKKNASGLLGKRTLIKALSSISLDLSEWAKRAKIILEDNEKNKGDAYRYLRHPIRGRKS
- aggregation propensity / rate relative to ScRad9[754–947] [4]: same aggregation propensity

B6: ScRad9[754–931,C789A,C812S,C853S] (protein, UniProt P14737 754-931, looked up, variant C789A C812S C853S)
chain: GKDSKEQSYVFPEGIRTADNSFLSKDDIIFGNAVWAQYTWNYKFYPGILLEVDTNQDGSWIYFETGRSLTKDEDIYYLDIRIGDAVTFDGNEYVVVGLESRSHDLNIIRCIRGYDTVHLKKKNASGLLGKRTLIKALSSISLDLSEWAKRAKIILEDNEKNKGDAYRYLRHPIRGRKS
- aggregation propensity / rate relative to ScRad9[754–947] [4]: 1.5 times faster
- DNA-binding capacity by surface plasmon resonance (DNA): looses the DNA-binding capacity

Molecule: KRHRK(Me2)VLRD [Metazoan H4-K20me2 peptide]
- Ka (Mm53BP1[1463–1617]): 130000 M⁻¹
- Kd (Mm53BP1[1463–1617]): 7.7 µM
- dH (Mm53BP1[1463–1617]): -2.2 ± 0.1 kcal/mol
- stoichiometry N (Mm53BP1[1463–1617]): 1

B7: GST-ScRad9[754–947]: GST fusion of ScRad9[754–947] (protein)
chain: GKDSKEQSYVFPEGIRTADNSFLSKDDIIFGNAVWCQYTWNYKFYPGILLEVDTNQDGCWIYFETGRSLTKDEDIYYLDIRIGDAVTFDGNEYVVVGLECRSHDLNIIRCIRGYDTVHLKKKNASGLLGKRTLIKALSSISLDLSEWAKRAKIILEDNEKNKGDAYRYLRHPIRGRKSMTNVLSPKKHTDDEKD
modifications: left off: GST, end not stated, kept
- H3 captured in GST-pull-down (H3 from calf thymus): not together
